Experimental data from publication PMC3873039 (Anti-Cancer Agents in Medicinal Chemistry, 2013).

Experiments:
CCRF-CEM = assay: CellTiter-Glo luminescent cell viability assay; type: cell-based, human; conditions: 24 h, doses 0, 2, 10, 50, 250, 500 µM, p<0.05
How it was run: (§1)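 Cells grown in RPMI 1640 with 10% FBS, 1.5 mM L-glutamine and penicillin/streptomycin at 37 °C, 5% CO2. Seeded at 2.5 x 10³ cells/well and exposed 24 h to ethanol-dissolved test compound (0, 2, 10, 50, 250, 500 µM) with 0.1% ethanol vehicle. ATP luminescence normalized to vehicle (100%). IC50 taken from linear regression. Lowest significant dose set by one-way ANOVA/Tukey, p<0.05. Triplicates, three independent experiments.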

HL60 [1] = assay: CellTiter-Glo luminescent cell viability assay; type: cell-based, human; conditions: HL60, 24 h, doses 0, 2, 10, 50, 250, 500 µM, p<0.05
How it was run: as §1

JURKAT [2] = assay: Cell cycle analysis, propidium iodide flow cytometry; type: cell-based, human; conditions: IC50 dose, 24 h, p<0.05
How it was run: (§2)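 Seeded at 0.5 x 10^6 cells per well in 12-well plates and treated 24 h at the IC50 concentration of each test compound from CellTiter-Glo. Cells were pelleted (400 g, 5 min), PBS-washed and fixed in 80% ethanol overnight at -20 °C. Staining used 50 µg/mL PI plus RNase overnight at 4 °C.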

MOLT-3 [3] = assay: as above; type: cell-based, human; conditions: MOLT-3, IC50 dose, 24 h; vehicle control S = 24.8%
How it was run: as §2

HL60 [4] = assay: as above; type: cell-based, human; conditions: HL60, IC50 dose, 24 h; vehicle control G0/G1 = 56.8%
How it was run: as §2

KG1a [5] = assay: as above; type: cell-based, human; conditions: IC50 dose, 24 h, vehicle control S = 34.6%
How it was run: as §2

U937 [6] = assay: as above; type: cell-based, human; conditions: U937, IC50 dose, 24 h; vehicle control G0/G1 = 44.03%
How it was run: as §2

JURKAT [7] = assay: NucView caspase 3 activity assay by flow cytometry; type: cell-based, human; conditions: 24 h
How it was run: (§3)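 Seeded at 0.5 x 10⁶ cells/well and treated 24 h, with series of 0–50 or 0–250 µM depending on compound. Normalized to vehicle (0% apoptosis). Mean ± STD, three independent experiments in triplicate. One-way ANOVA/Tukey, p<0.05. AP50 = concentration giving 50% apoptotic cells.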

U937 [8] = assay: NucView caspase 3 activity assay by flow cytometry; type: cell-based, human
How it was run: as §3

JURKAT [9] = assay: Hoechst 33342 nuclear morphological analysis of apoptosis; type: cell-based; conditions: Homo sapiens, 24 h, read-out: AP50 (50% induction of apoptosis), Hoechst 33342 staining (Hoe)
How it was run: (§4)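 Seeded at 0.5 x 10⁶ cells/well in 12-well plates and treated 24 h. Cells were pelleted (400 g, 5 min, 4 °C), washed in PBS, fixed in 4% paraformaldehyde, cytospun, air-dried, then stained with 10 μg/ml Hoechst 33342 for 10 min in the dark. Fluorescence microscopy: 200 cells counted, scored by condensed/intense nuclei, shrinkage, blebbing and apoptotic bodies. % apoptotic nuclei calculated. AP50 = concentration giving 50% apoptotic cells.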

MOLT-3 [10] = assay: as above; type: cell-based; conditions: Homo sapiens, MOLT-3, 24 h, read-out: AP50 (50% induction of apoptosis), Hoechst 33342 staining (Hoe)
How it was run: as §4

HL60 [11] = assay: as above; type: cell-based; conditions: Homo sapiens, HL-60, 24 h, read-out: AP50 (50% induction of apoptosis), Hoechst 33342 staining (Hoe)
How it was run: as §4

THP-1 = assay: as above; type: cell-based; conditions: Homo sapiens, THP-1, 24 h, read-out: AP50 (50% induction of apoptosis), Hoechst 33342 staining (Hoe)
How it was run: as §4

KG1a [12] = assay: as above; type: cell-based; conditions: Homo sapiens, KG-1a, 24 h, read-out: AP50 (50% induction of apoptosis), Hoechst 33342 staining (Hoe)
How it was run: as §4

all leukemia cell lines [13] = assay: CellTiter-Glo assay, summary over the leukemia panel; type: cell-based, human; conditions: Homo sapiens, 24 h, read-out: IC50 values (range over leukemia cell lines)
How it was run: (§5)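 Cells plated at 2.5 x 10^3 per well in complete RPMI 1640 (10% FBS, 37 °C, 5% CO2). Test compounds dissolved in ethanol and dosed at 2–500 µM for 24 h; vehicle control was 0.1% (v/v) ethanol. Viability was read as ATP luminescence, normalised to vehicle (100%). IC50 was taken from linear regression of each curve. Triplicates, three independent experiments.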

lymphoid cell lines [14] = assay: CellTiter-Glo assay, summary over lymphoid lines; type: cell-based; conditions: Homo sapiens, 24 h, read-out: IC50 (range in lymphoid cell lines)
How it was run: as §5

myeloid cell lines [15] = assay: CellTiter-Glo assay, summary over myeloid lines; type: cell-based; conditions: Homo sapiens, 24 h, read-out: IC50 (range in myeloid cell lines)
How it was run: as §5

all leukemia cell lines [16] = assay: Apoptosis; type: cell-based, human; conditions: Homo sapiens, 24 h, read-out: AP50 values (range over leukemia cell lines)
lymphoid cell lines [17] = assay: Apoptosis; type: cell-based; conditions: Homo sapiens, 24 h, read-out: AP50 values (range in lymphoid cell lines)
myeloid cell lines [18] = assay: Apoptosis; type: cell-based; conditions: Homo sapiens, 24 h, read-out: AP50 values (range in myeloid cell lines)
[19] = system: human cervical cancer cells (HeLa); conditions: cited from earlier work
[20] = system: colorectal cancer cells (SW480, HT-29 and Caco-2); conditions: SW480, HT-29 and Caco-2, 24 h treatments; cited from earlier work

EC50 (JURKAT [7]; Homo sapiens, Jurkat, read-out: AP50 (50% induction of apoptosis), Caspase 3 activity assay (C3)): 35 µM | EC50 (U937 [8]; Homo sapiens, U-937, 24 h, read-out: AP50 (50% induction of apoptosis), Caspase 3 activity assay (C3)): 45 µM | EC50 (JURKAT [9]): 90 µM | EC50 (MOLT-3 [10]): 125 µM | EC50 (HL60 [11]): 129 µM | EC50 (THP-1): 220 µM | EC50 (KG1a [12]): 235 µM | IC50 (all leukemia cell lines [13]): 100 to 500 µM | EC50 (all leukemia cell lines [16]): 35 to 150 µM | EC50 (lymphoid cell lines [17]): 35 to 130 µM | EC50 (myeloid cell lines [18]): 84 to 235 µM
SMILES: O=c1cc(-c2ccc(O)cc2)oc2cc(O)cc(O)c12 [Apigenin]
The lowest dose of polyphenols at which there was a significant inhibition of cell proliferation compared to the vehicle control (CCRF-CEM): 10 µM | The lowest dose of polyphenols at which there was a significant inhibition of cell proliferation compared to the vehicle control (HL60 [1]): 10 µM | Phase of cell cycle accumulation (JURKAT [2]): S-phase | Percentage of cells in S phase of cell cycle (significant accumulation) (MOLT-3 [3]): S =35% | Percentage of cells in G0/G1 phase of cell cycle (significant accumulation) (HL60 [4]): G0/G1=67% | Percentage of cells in S phase of cell cycle (significant accumulation) (KG1a [5]): S = 50% | Percentage of cells in G0/G1 phase of cell cycle (significant accumulation) (U937 [6]): G0/G1 =59% | The lowest dose of polyphenols at which there was a significant induction of apoptosis compared to the vehicle control (JURKAT [7]; JURKAT, caspase 3 activity, p<0.05): 50 µM | The lowest dose of polyphenols at which there was a significant induction of apoptosis compared to the vehicle control (U937 [8]; U937, caspase 3 activity, 24 h, p<0.05): 50 µM | IC50 (lymphoid cell lines [14]): 140 to 195 µM | IC50 (myeloid cell lines [15]): 100 to 500 µM | IC50 [19]: 36 µM | IC50 [20]: 70 µM
